Measurements: ChEMBL document CHEMBL1933030, “Conjugation of spermine enhances cellular uptake of the stapled peptide-based inhibitors of p53-Mdm2 interaction” (Bioorg Med Chem Lett, 2011)

Columns and labels:
[1] = biological target: Tumour suppressor p53/oncoprotein Mdm2 (Homo sapiens, UniProt Q00987); assay: Inhibition of p53-MDM2 interaction by ELISA; format: protein assay
[2] = tested on: HeLa; assay: Cellular uptake in human HeLa cells at 10 uM after 2 hrs by FACS analysis relative to control; format: ADME, cell-based
Outline: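 HeLa cells were exposed to fluorescein-labelled peptides at 10 μM and analysed by flow cytometry (FACS). Uptake was read as mean cellular fluorescence, shown as representative histograms, and normalized for comparison between peptides.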

Chain of Tumour suppressor p53/oncoprotein Mdm2 (P04637 whole entry): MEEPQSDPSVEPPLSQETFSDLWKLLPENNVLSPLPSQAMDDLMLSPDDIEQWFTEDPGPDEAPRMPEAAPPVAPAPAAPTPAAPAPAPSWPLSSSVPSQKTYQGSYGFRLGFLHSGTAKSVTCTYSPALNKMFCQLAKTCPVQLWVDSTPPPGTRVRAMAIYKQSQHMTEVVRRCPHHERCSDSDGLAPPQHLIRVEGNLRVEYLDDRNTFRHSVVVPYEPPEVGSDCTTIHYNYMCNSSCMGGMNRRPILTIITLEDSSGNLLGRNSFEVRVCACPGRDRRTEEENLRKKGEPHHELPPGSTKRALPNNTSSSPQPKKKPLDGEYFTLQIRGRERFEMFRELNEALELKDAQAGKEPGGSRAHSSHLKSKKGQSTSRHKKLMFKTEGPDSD
Chain of Tumour suppressor p53/oncoprotein Mdm2 (Q00987 whole entry): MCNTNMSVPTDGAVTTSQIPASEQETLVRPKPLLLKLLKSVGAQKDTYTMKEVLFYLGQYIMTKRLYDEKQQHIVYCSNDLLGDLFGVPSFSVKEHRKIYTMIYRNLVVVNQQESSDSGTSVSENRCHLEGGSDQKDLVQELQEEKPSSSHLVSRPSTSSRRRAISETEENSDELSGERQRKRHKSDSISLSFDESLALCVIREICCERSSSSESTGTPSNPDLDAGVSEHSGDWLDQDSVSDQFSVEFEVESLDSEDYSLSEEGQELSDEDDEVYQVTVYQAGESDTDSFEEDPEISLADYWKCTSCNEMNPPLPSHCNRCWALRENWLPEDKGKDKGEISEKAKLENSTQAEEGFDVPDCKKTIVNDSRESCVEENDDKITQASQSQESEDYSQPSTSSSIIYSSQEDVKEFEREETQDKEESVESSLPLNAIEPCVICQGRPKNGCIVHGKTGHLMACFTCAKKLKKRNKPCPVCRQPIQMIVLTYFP

Row | Compound | IC50 [1] | Drug uptake [2]
1 | CC(=O)N[C@@H](CC(C)C)C(=O)N[C@H](C(=O)N[C@@H](Cc1ccccc1)C(=O)N[C@@H](CS)C(=O)N[C@@H](Cc1cnc[nH]1)C(=O)N[C@@H](Cc1ccc(O)cc1)C(=O)N[C@@H](Cc1c[nH]c2ccccc12)C(=O)N[C@@H](C)C(=O)N[C@@H](CCC(N)=O)C(=O)N[C@@H](CC(C)C)C(=O)N[C@@H](CS)C(=O)N[C@@H](CO)C(N)=O)[C@@H](C)O | 57 nM | –
2 | CC(=O)N[C@@H](CC(C)C)C(=O)N[C@H](C(=O)N[C@@H](Cc1ccccc1)C(=O)N[C@H](CS)C(=O)N[C@@H](Cc1cnc[nH]1)C(=O)N[C@@H](Cc1ccc(O)cc1)C(=O)N[C@@H](Cc1c[nH]c2ccccc12)C(=O)N[C@@H](C)C(=O)N[C@@H](CCC(N)=O)C(=O)N[C@@H](CC(C)C)C(=O)N[C@@H](CS)C(=O)N[C@@H](CO)C(N)=O)[C@@H](C)O | 13 nM | –
3 | CC(C)C[C@H](NC(=O)CCCCCNC(=O)c1ccccc1-c1c2ccc(=O)cc-2oc2cc(O)ccc12)C(=O)N[C@H](C(=O)N[C@@H](Cc1ccccc1)C(=O)N[C@@H](CS)C(=O)N[C@@H](Cc1cnc[nH]1)C(=O)N[C@@H](Cc1ccc(O)cc1)C(=O)N[C@@H](Cc1c[nH]c2ccccc12)C(=O)N[C@@H](C)C(=O)N[C@@H](CCC(N)=O)C(=O)N[C@@H](CC(C)C)C(=O)N[C@@H](CS)C(=O)N[C@@H](CO)C(N)=O)[C@@H](C)O | – | 4.5%
4 | CC(C)C[C@H](NC(=O)CCCCCNC(=O)c1ccccc1-c1c2ccc(=O)cc-2oc2cc(O)ccc12)C(=O)N[C@H](C(=O)N[C@@H](Cc1ccccc1)C(=O)N[C@H](CS)C(=O)N[C@@H](Cc1cnc[nH]1)C(=O)N[C@@H](Cc1ccc(O)cc1)C(=O)N[C@@H](Cc1c[nH]c2ccccc12)C(=O)N[C@@H](C)C(=O)N[C@@H](CCC(N)=O)C(=O)N[C@@H](CC(C)C)C(=O)N[C@@H](CS)C(=O)N[C@@H](CO)C(N)=O)[C@@H](C)O | – | 3.3%
